Data: ChEMBL document CHEMBL1781933, “Neurosteroid analogues. 16. A new explanation for the lack of anesthetic effects of δ(16)-alphaxalone and identification of a δ(17(20)) analogue with potent anesthetic activity” (J Med Chem, 2011)
The source made the active and inactive calls. The calls are words filed in the database; no cut-off is given here.

Key:
Xenopus laevis [1] = assay: Anesthetic effect on Xenopus laevis tadpole assessed as loss of swimming reflex at 10 uM; format: functional, organism-based
Oocyte [2] = assay: Activity at rat GABA-A receptor alpha1beta2gamma2L expressed in Xenopus oocytes assessed as potentiation of GABA-induced chloride current at 0.1 uM by electrophysiological Method relative to control; format: cell-based
Summary of the method: (§1)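 Oocytes expressing rat α1β2γ2L GABA-A receptors were recorded whole-cell. Compound at 0.1, 1 or 10 µM was co-applied with 2 µM GABA. Response is the current ratio with/without compound. At least four different oocytes per concentration; mean ± SEM.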

Oocyte [3] = assay: Activity at rat GABA-A receptor alpha1beta2gamma2L expressed in Xenopus oocytes assessed as potentiation of GABA-induced chloride current at 1 uM by electrophysiological Method relative to control; format: cell-based; summary of the method: as §1
Xenopus laevis [4] = assay: Anesthetic effect on Xenopus laevis tadpole assessed as loss of swimming reflex at 3 uM; format: functional, organism-based
Xenopus laevis [5] = assay: Anesthetic effect on Xenopus laevis tadpole assessed as loss of swimming reflex; format: functional, organism-based
Summary of the method: (§2)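 Xenopus tadpoles were exposed to steroid at five or more concentrations, with 10 or more animals per concentration. Loss of righting or swimming reflex was scored. EC50 and Hill coefficient were fitted from the dose–response curves; mean ± SEM.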

Xenopus laevis [6] = assay: Anesthetic effect on Xenopus laevis tadpole assessed as loss of righting reflex; format: functional, organism-based; summary of the method: as §2
Oocyte [7] = assay: Activity at rat GABA-A receptor alpha1beta2gamma2L expressed in Xenopus oocytes assessed as potentiation of GABA-induced chloride current at 10 uM by electrophysiological Method relative to control; format: cell-based; summary of the method: as §1
Oocyte [8] = assay: Activity at rat GABA-A receptor alpha1beta2gamma2L expressed in Xenopus oocytes assessed as increase in chloride current at 10 uM by electrophysiological Method relative to GABA; format: cell-based
Summary of the method: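 Direct gating measured without GABA. Current evoked by 10 µM steroid applied alone to oocytes expressing rat α1β2γ2L GABA-A receptors, expressed as a ratio to the current evoked by 2 µM GABA. Whole-cell recording. At least four oocytes per compound; mean ± SEM.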

Xenopus laevis [9] = assay: Anesthetic effect on Xenopus laevis tadpole assessed as loss of swimming reflex at 30 uM; format: functional, organism-based
Mus musculus [10] = assay: Anesthetic effect in mouse assessed as duration of loss of righting reflex at 16 mg/kg, iv; format: functional
Mus musculus [11] = assay: Anesthetic effect in mouse assessed as time taken for recovery of righting effect and walking at 16 mg/kg, iv; format: functional
Mus musculus [12] = assay: Anesthetic effect in mouse assessed as immediate loss of righting reflex at 16 mg/kg, iv; format: functional, organism-based; parameters: dose 16 mg/kg
Mus musculus [13] = assay: Anesthetic effect in mouse assessed as loss of righting reflex at 8 mg/kg, iv; format: functional, organism-based; parameters: dose 8 mg/kg
Mus musculus [14] = assay: Anesthetic effect in mouse assessed as duration of loss of righting reflex at 8 mg/kg, iv; format: functional

SMILES	Activity (Xenopus laevis [1])	fold change (FC) (Oocyte [2])	fold change (FC) (Oocyte [3])	Activity (Xenopus laevis [4])	EC50 (Xenopus laevis [5])	EC50 (Xenopus laevis [6])	fold change (FC) (Oocyte [7])	fold change (FC) (Oocyte [8])	Activity (Xenopus laevis [9])	Time (Mus musculus [10])	Time (Mus musculus [11])	Activity (Mus musculus [12])	Activity (Mus musculus [13])	Time (Mus musculus [14])
C/C(C#N)=C1/CC[C@H]2[C@@H]3CC[C@H]4C[C@H](O)CC[C@]4(C)[C@H]3C(=O)C[C@]12C	inactive	0.9	0.86	Active	10 µM	2.09 µM	1.53	0.05						
C[C@]12CC[C@@H](O)C[C@@H]1CC[C@@H]1[C@@H]2C(=O)C[C@]2(C)/C(=C/C#N)CC[C@@H]12	Active				17.3 µM	9.15 µM			inactive					
CC(=O)[C@H]1CC[C@H]2[C@@H]3CC[C@H]4C[C@H](O)CC[C@]4(C)[C@H]3C(=O)C[C@]12C [ALFAXALONE]										4 min	1 min	Active	inactive	
C[C@]12CC[C@@H](O)C[C@@H]1CC[C@@H]1[C@@H]2C(=O)C[C@]2(C)/C(=C\C#N)CC[C@@H]12	inactive			Active	5.48 µM					4 min				1.5 min
C[C@]12CC[C@@H](O)C[C@@H]1CC[C@H]1[C@@H]3CC[C@H](CC#N)[C@@]3(C)CC(=O)[C@@H]12	inactive	0.91	1.13	Active		3.58 µM	4.67	0.01						
C[C@]12CC[C@@H](O)C[C@@H]1CC[C@@H]1[C@@H]2C(=O)C[C@]2(C)C(C=O)=CC[C@@H]12	inactive			Active		3.22 µM								
C/C(C#N)=C1\CC[C@H]2[C@@H]3CC[C@H]4C[C@H](O)CC[C@]4(C)[C@H]3C(=O)C[C@]12C	inactive	0.9	1.52	Active	5.48 µM	2.71 µM	5.02	0.04						
C[C@]12CC[C@@H](O)C[C@@H]1CC[C@H]1[C@@H]3CC[C@H](C=O)[C@@]3(C)CC(=O)[C@@H]12	inactive			Active		3.98 µM								
